Active and inactive are the calls of the source. The calls are words filed in the database; no cut-off is given here.
Columns and labels:
[1] = target: T1, von Hippel-Lindau disease tumor suppressor/E3 ubiquitin-protein ligase XIAP (Homo sapiens) (UniProt P98170+P40337); assay: PROTAC activity at VHL/IAP in human MM1.S cells assessed as induction of XIAP degradation at 0.1 uM measured after 3 hrs by western blot analysis; type: cell-based
How it was run: (§1)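 Time course in MM.1S cells at 0.1 μM; protein levels at sampled time points by immunoblot (SDS-PAGE, PVDF, ECL) with densitometry.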

[2] = target: T2, von Hippel-Lindau disease tumor suppressor/Baculoviral IAP repeat-containing protein 2 (Homo sapiens) (UniProt Q13490+P40337); assay: PROTAC activity at VHL/IAP in human MM1.S cells assessed as induction of cIAP1 degradation at 100 nM incubated for 3 hrs by diaPASEF-based analysis; type: cell-based
How it was run: (§2)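 MM.1S cells treated with DMSO or 0.1 μM for 3 h (four biological replicates); urea lysis, reduction/alkylation, LysC then trypsin digestion, diaPASEF on timsTOF Pro2; label-free quantification, missing values imputed from Gaussian distribution, log2 fold change vs DMSO with limma statistics.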

[3] = target: T3, von Hippel-Lindau disease tumor suppressor/IAP (Homo sapiens) (UniProt P98170+Q13489+Q13490+P40337); assay: PROTAC activity at VHL/IAP in human MM1.S cells assessed as induction of VHL30 degradation at 0.1 uM measured after 6 hrs by western blot analysis; type: cell-based; how it was run: as §1
[4] = target: T2, von Hippel-Lindau disease tumor suppressor/Baculoviral IAP repeat-containing protein 2 (Homo sapiens); assay: PROTAC activity at VHL/IAP in human MM1.S cells assessed as induction of cIAP1 degradation pretreated for 1 hr with ubiquitin-activating inhibitor, MLN7243 followed by incubation with drug for 3 hrs by western blot analysis; type: cell-based
[5] = tested on: SU-DHL-6; assay: Cytotoxicity against human SU-DHL-6 cells assessed as reduction in cell viability measured after 96 hrs in presence of TNF-alpha by CellTiter-Glo luminescent assay; type: functional, cell-based; conditions: SU-DHL-6, 96 h
How it was run: (§3)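 Cells seeded with compound at indicated concentrations ± TNF-α 1 ng/mL, incubated 96 h at 37 °C; viability by CellTiter-Glo luminescence, normalized to DMSO control; mean ± SD of biological triplicates. NCI-H929 cultured in RPMI-1640/10% FBS with 2-mercaptoethanol and sodium pyruvate; other lines in RPMI-1640/10% FBS, 37 °C, 5% CO2.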

[6] = target: T1, von Hippel-Lindau disease tumor suppressor/E3 ubiquitin-protein ligase XIAP (Homo sapiens); assay: PROTAC activity at VHL/IAP in human MM1.S cells assessed as induction of XIAP degradation incubated for 16 hrs by western blot analysis; type: cell-based
How it was run: (§4)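 MM.1S cells treated 16 h at 0.1 or 1 μM (or concentration series); lysed, SDS-PAGE, PVDF immunoblot, ECL; densitometry normalized to loading control and DMSO; average of ≥3 independent experiments, DC50 from n = 4 repeats where derived.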

[7] = target: T3, von Hippel-Lindau disease tumor suppressor/IAP (Homo sapiens); assay: PROTAC activity at VHL/IAP in cIPA2 knock-out human MM1.S cells assessed as induction of VHL30 degradation at 0.1 uM incubated for 16 hrs by western blot analysis; type: cell-based
How it was run: (§5)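 Cas9-expressing MM.1S cells transduced with sgRNA against cIAP1, cIAP2 or XIAP (control sgRNA luciferase; ≥95% transduction by FACS at 48 h); treated 0.1 μM for 16 h; VHL30 measured by immunoblot (SDS-PAGE, PVDF, ECL) with densitometry.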

[8] = target: T3, von Hippel-Lindau disease tumor suppressor/IAP (Homo sapiens); assay: PROTAC activity at VHL/IAP in human MM1.S cells assessed as induction of VHL30 degradation incubated for 16 hrs by western blot analysis; type: cell-based; conditions: dose 0.0001-1 µM; how it was run: as §4
[9] = target: T1, von Hippel-Lindau disease tumor suppressor/E3 ubiquitin-protein ligase XIAP (Homo sapiens); assay: PROTAC activity at VHL/IAP in human MM1.S cells assessed as induction of XIAP degradation pretreated for 1 hr with ubiquitin-activating inhibitor, MLN7243 followed by incubation with drug for 3 hrs by western blot analysis; type: cell-based
[10] = target: T4, von Hippel-Lindau disease tumor suppressor/Baculoviral IAP repeat-containing protein 3 (Homo sapiens) (UniProt Q13489+P40337); assay: PROTAC activity at VHL/IAP in human MM1.S cells assessed as induction of cIAP2 degradation pretreated for 1 hr with ubiquitin-activating inhibitor, MLN7243 followed by incubation with drug for 3 hrs by western blot analysis; type: cell-based
[11] = target: T2, von Hippel-Lindau disease tumor suppressor/Baculoviral IAP repeat-containing protein 2 (Homo sapiens); assay: PROTAC activity at VHL/IAP in human MM1.S cells assessed as induction of cIAP1 degradation at 0.1 uM measured after 3 hrs by western blot analysis; type: cell-based; how it was run: as §1
[12] = target: T2, von Hippel-Lindau disease tumor suppressor/Baculoviral IAP repeat-containing protein 2 (Homo sapiens); assay: PROTAC activity at VHL/IAP in human MM1.S cells assessed as induction of cIAP1 degradation incubated for 16 hrs by western blot analysis; type: cell-based; how it was run: as §4
[13] = target: T4, von Hippel-Lindau disease tumor suppressor/Baculoviral IAP repeat-containing protein 3 (Homo sapiens); assay: PROTAC activity at VHL/IAP in human MM1.S cells assessed as induction of cIAP2 degradation at 1 uM incubated for 16 hrs followed by drug wash-out for 72 hrs by western blot analysis; type: cell-based
How it was run: (§6)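 MM.1S cells given a single exposure to 1 μM, then compound washed out and protein followed up to 72 h by immunoblot with densitometry.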

[14] = target: T4, von Hippel-Lindau disease tumor suppressor/Baculoviral IAP repeat-containing protein 3 (Homo sapiens); assay: PROTAC activity at VHL/IAP in human MM1.S cells assessed as induction of cIAP2 degradation pretreated for 1 hr with proteasome inhibitor, MG132 followed by incubation with drug for 3 hrs by western blot analysis; type: cell-based
[15] = target: T3, von Hippel-Lindau disease tumor suppressor/IAP (Homo sapiens); assay: PROTAC activity at VHL/IAP in human MM1.S cells assessed as induction of VHL19 degradation at 1 uM incubated for 16 hrs followed by drug wash-out for 72 hrs by western blot analysis; type: cell-based; how it was run: as §6
[16] = tested on: NCI-H929; assay: Cytotoxicity against human NCI-H929 cells assessed as reduction in cell viability measured after 96 hrs in presence of TNF-alpha by CellTiter-Glo luminescent assay; type: functional, cell-based; conditions: NCI-H929, 96 h; how it was run: as §3
[17] = target: T4, von Hippel-Lindau disease tumor suppressor/Baculoviral IAP repeat-containing protein 3 (Homo sapiens); assay: PROTAC activity at VHL/IAP in human MM1.S cells assessed as induction of cIAP2 degradation at 0.1 uM measured after 3 hrs by western blot analysis; type: cell-based; how it was run: as §1
[18] = target: T1, von Hippel-Lindau disease tumor suppressor/E3 ubiquitin-protein ligase XIAP (Homo sapiens); assay: PROTAC activity at VHL/IAP in human MM1.S cells assessed as induction of XIAP degradation at 1 uM incubated for 16 hrs followed by drug wash-out for 72 hrs and later treated with VHL inhibitor, VH298 by western blot analysis; type: cell-based
[19] = target: T1, von Hippel-Lindau disease tumor suppressor/E3 ubiquitin-protein ligase XIAP (Homo sapiens); assay: PROTAC activity at VHL/IAP in human MM1.S cells assessed as induction of XIAP degradation pretreated for 1 hr with proteasome inhibitor, MG132 followed by incubation with drug for 3 hrs by western blot analysis; type: cell-based
[20] = target: T4, von Hippel-Lindau disease tumor suppressor/Baculoviral IAP repeat-containing protein 3 (Homo sapiens); assay: PROTAC activity at VHL/IAP in human MM1.S cells assessed as induction of cIAP2 degradation incubated for 16 hrs by western blot analysis; type: cell-based; how it was run: as §4
[21] = target: T3, von Hippel-Lindau disease tumor suppressor/IAP (Homo sapiens); assay: PROTAC activity at VHL/IAP in XIAP knock-out human MM1.S cells assessed as induction of VHL30 degradation at 0.1 uM incubated for 16 hrs by western blot analysis; type: cell-based; how it was run: as §5
[22] = target: T3, von Hippel-Lindau disease tumor suppressor/IAP (Homo sapiens); assay: PROTAC activity at VHL/IAP in human MM1.S cells assessed as induction of VHL30 degradation at 1 uM incubated for 16 hrs followed by drug wash-out for 72 hrs by western blot analysis; type: cell-based; how it was run: as §6
[23] = target: T1, von Hippel-Lindau disease tumor suppressor/E3 ubiquitin-protein ligase XIAP (Homo sapiens); assay: PROTAC activity at VHL/IAP in human MM1.S cells assessed as induction of XIAP degradation at 1 uM incubated for 16 hrs followed by drug wash-out for 72 hrs by western blot analysis; type: cell-based; how it was run: as §6
[24] = target: T3, von Hippel-Lindau disease tumor suppressor/IAP (Homo sapiens); assay: PROTAC activity at VHL/IAP in cIPA1 knock-out human MM1.S cells assessed as induction of VHL30 degradation at 0.1 uM incubated for 16 hrs by western blot analysis; type: cell-based; how it was run: as §5
[25] = target: T1, von Hippel-Lindau disease tumor suppressor/E3 ubiquitin-protein ligase XIAP (Homo sapiens); assay: PROTAC activity at VHL/IAP in human MM1.S cells assessed as induction of XIAP degradation at 100 nM incubated for 3 hrs by diaPASEF-based analysis; type: cell-based; how it was run: as §2
[26] = target: T2, von Hippel-Lindau disease tumor suppressor/Baculoviral IAP repeat-containing protein 2 (Homo sapiens); assay: PROTAC activity at VHL/IAP in human MM1.S cells assessed as induction of cIAP1 degradation pretreated for 1 hr with proteasome inhibitor, MG132 followed by incubation with drug for 3 hrs by western blot analysis; type: cell-based
[27] = target: T2, von Hippel-Lindau disease tumor suppressor/Baculoviral IAP repeat-containing protein 2 (Homo sapiens); assay: PROTAC activity at VHL/IAP in human MM1.S cells assessed as induction of cIAP1 degradation at 1 uM incubated for 16 hrs followed by drug wash-out for 72 hrs by western blot analysis; type: cell-based; how it was run: as §6

T2 sequence (P40337 whole entry, looked up): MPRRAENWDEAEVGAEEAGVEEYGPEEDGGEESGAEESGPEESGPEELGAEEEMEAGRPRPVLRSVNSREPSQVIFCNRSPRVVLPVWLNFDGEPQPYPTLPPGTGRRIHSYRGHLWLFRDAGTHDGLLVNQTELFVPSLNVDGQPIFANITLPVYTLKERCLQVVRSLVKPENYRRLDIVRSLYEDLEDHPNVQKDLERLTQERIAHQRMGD
T2 sequence (Q13490 whole entry, looked up): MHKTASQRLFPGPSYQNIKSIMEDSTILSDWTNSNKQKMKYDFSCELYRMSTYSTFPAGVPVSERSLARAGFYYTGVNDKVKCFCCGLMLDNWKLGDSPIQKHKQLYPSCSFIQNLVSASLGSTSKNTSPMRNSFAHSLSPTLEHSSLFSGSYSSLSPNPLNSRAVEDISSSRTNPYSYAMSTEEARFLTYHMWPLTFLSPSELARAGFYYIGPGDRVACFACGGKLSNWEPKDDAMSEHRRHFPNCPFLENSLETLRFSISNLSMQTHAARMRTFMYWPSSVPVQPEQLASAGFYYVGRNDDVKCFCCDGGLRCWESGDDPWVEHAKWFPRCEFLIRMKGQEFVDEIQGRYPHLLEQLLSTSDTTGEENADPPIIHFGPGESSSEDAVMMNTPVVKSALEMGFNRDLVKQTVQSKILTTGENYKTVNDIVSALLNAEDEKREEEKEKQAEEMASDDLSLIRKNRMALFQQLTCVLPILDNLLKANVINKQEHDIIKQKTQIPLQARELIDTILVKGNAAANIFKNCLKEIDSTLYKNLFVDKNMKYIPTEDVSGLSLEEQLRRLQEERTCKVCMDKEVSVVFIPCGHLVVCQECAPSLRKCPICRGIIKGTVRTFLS
T3 sequence (P40337 whole entry, looked up): as the sequence (P40337 whole entry, looked up) above
T3 sequence (P98170 whole entry, looked up): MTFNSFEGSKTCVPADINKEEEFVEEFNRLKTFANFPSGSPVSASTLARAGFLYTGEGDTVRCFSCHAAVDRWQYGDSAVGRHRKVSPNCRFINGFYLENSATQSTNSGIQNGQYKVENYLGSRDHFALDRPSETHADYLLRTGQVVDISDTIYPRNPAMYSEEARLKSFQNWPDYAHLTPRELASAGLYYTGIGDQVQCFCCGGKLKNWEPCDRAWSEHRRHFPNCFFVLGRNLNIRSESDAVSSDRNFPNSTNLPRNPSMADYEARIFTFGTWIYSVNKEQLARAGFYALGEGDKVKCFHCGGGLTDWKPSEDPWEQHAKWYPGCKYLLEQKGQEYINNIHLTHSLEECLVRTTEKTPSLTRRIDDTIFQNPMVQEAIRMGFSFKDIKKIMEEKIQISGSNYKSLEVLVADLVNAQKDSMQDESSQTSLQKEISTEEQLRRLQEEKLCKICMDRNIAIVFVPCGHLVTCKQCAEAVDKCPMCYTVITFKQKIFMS
T3 sequence (Q13489 whole entry, looked up): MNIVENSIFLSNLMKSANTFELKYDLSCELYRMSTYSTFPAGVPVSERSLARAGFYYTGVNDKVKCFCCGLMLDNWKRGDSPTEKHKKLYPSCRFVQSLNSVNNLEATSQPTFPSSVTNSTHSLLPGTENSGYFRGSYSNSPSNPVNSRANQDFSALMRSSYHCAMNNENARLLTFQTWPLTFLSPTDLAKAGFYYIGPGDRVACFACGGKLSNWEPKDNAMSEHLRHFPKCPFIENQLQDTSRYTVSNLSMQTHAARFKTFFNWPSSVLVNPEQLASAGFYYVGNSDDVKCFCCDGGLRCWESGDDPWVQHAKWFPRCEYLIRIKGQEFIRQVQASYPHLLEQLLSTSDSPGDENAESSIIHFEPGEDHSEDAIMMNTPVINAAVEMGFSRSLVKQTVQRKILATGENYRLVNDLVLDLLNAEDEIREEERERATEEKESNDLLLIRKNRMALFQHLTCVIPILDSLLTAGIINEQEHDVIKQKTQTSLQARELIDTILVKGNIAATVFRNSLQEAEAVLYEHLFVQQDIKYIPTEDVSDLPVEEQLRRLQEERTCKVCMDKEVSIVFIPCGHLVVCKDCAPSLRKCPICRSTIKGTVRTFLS
T3 sequence (Q13490 whole entry, looked up): as the sequence (Q13490 whole entry, looked up) above
T1 sequence (P40337 whole entry, looked up): as the sequence (P40337 whole entry, looked up) above
T1 sequence (P98170 whole entry, looked up): as the sequence (P98170 whole entry, looked up) above
T4 sequence (P40337 whole entry, looked up): as the sequence (P40337 whole entry, looked up) above
T4 sequence (Q13489 whole entry, looked up): as the sequence (Q13489 whole entry, looked up) above

With `CN[C@@H](C)C(=O)N[C@H](C(=O)N1C[C@@H](Oc2cccc(OCCCCC(=O)N[C@H](C(=O)N3C[C@H](O)C[C@H]3C(=O)N[C@@H](C)c3ccc(-c4scnc4C)cc3)C(C)(C)C)c2)C[C@H]1C(=O)N[C@@H]1CCCc2ccccc21)C1CCCCC1` the Activity [1] was 100%, the Activity [2] was “Active” and the Activity [3] was “Active”. For the same molecule, the Activity [4] was “inactive”, the IC50 [5] was 1.6 nM and the Activity [6] was “Dose-Dependent Effect”. For the same molecule, the Activity [7] was “Active”, the Activity [8] was “Dose-Dependent Effect” and the Activity [9] was “inactive”. The Activity [10] was “inactive”, the Activity [11] was 100% and the Activity [12] was “Dose-Dependent Effect”. For the same molecule, the Activity [13] was “Active”, the Activity [14] was “inactive” and the Activity [15] was “inactive”. For the same molecule, the IC50 [16] was 8 nM, the Activity [17] was 100% and the Activity [18] was “inactive”. The Activity [19] was “inactive”, the Activity [20] was “Dose-Dependent Effect” and the Activity [21] was “Active”. For the same molecule, the Activity [22] was “inactive”, the Activity [23] was “Active” and the Activity [24] was “Active”. The Activity [25] was “Active”, the Activity [26] was “inactive” and the Activity [27] was “Active”.
